Data from ChEMBL document CHEMBL1145088, “Ascochlorin derivatives as ligands for nuclear hormone receptors” (J Med Chem, 2003).

Key:
[1] = test system: U2OS (Homo sapiens); assay: Concentration required for inhibition of U2OS cell growth
[2] = target: T1, Androgen receptor (Homo sapiens) (UniProt P10275); assay: Minimum effective concentration for androgen receptor (AR) activation
T1 sequence (whole entry): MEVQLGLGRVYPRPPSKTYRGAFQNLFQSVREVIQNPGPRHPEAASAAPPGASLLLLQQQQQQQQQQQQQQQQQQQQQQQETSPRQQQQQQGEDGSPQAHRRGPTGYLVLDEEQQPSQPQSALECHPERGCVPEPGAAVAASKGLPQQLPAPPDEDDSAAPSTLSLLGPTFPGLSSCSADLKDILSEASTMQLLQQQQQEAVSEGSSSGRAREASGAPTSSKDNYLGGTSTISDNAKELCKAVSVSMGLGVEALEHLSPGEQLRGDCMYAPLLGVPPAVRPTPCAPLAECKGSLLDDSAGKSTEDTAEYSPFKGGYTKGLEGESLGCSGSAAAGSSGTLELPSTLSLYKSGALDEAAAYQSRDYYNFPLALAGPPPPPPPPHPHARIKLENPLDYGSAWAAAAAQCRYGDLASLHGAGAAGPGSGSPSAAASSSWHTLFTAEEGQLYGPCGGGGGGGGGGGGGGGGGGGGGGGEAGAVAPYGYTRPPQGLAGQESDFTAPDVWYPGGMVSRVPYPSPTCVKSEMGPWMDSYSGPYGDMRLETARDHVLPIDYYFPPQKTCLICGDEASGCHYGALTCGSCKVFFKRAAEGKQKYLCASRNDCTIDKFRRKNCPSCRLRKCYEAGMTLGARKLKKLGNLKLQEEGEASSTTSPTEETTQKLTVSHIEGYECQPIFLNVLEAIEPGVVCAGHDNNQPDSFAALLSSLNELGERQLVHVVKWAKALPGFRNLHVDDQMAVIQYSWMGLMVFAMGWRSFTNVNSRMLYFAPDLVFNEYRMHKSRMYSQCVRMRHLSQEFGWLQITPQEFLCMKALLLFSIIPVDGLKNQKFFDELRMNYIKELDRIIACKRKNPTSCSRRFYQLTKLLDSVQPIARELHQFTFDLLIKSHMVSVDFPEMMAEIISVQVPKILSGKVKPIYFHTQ

[3] = target: T2, Nuclear receptor subfamily 1 group I member 2 (Homo sapiens, UniProt O75469); assay: Minimum effective concentration required to activate pregnane X receptor (PXR)
T2 sequence (O75469 whole entry): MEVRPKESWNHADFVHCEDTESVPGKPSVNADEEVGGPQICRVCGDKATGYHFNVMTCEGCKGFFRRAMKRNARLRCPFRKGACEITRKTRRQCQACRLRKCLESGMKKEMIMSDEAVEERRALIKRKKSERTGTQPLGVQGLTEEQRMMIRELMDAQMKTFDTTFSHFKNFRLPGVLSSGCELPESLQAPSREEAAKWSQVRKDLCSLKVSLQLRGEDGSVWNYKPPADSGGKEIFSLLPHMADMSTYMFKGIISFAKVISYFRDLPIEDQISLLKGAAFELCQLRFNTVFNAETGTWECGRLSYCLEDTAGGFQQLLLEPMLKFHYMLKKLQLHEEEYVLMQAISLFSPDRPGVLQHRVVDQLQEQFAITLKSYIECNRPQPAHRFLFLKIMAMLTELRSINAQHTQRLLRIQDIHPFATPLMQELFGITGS

[4] = target: T3, Estrogen receptor beta (Homo sapiens, UniProt Q92731); assay: Minimum effective concentration required to activate Estrogen receptor 2 (ER beta); Not detected
T3 sequence (Q92731 whole entry): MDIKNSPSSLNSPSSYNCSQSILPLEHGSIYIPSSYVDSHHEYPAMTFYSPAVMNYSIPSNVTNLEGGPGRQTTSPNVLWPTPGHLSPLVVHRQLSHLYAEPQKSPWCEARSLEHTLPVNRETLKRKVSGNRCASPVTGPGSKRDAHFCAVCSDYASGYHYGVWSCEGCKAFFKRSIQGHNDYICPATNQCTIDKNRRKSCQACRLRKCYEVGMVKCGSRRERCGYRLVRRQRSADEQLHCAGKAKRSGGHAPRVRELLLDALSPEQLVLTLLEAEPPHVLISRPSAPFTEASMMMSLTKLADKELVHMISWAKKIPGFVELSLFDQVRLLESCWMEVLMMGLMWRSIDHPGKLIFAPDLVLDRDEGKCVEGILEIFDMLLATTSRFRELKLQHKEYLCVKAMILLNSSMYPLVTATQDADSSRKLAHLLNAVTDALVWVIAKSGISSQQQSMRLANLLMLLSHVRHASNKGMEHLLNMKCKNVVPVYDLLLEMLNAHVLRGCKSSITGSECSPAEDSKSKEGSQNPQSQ

[5] = target: T4, Estrogen receptor (Homo sapiens, UniProt P03372); assay: Minimum effective concentration required to activate Estrogen receptor 1 (ER alpha); Not detected
T4 sequence (P03372 whole entry): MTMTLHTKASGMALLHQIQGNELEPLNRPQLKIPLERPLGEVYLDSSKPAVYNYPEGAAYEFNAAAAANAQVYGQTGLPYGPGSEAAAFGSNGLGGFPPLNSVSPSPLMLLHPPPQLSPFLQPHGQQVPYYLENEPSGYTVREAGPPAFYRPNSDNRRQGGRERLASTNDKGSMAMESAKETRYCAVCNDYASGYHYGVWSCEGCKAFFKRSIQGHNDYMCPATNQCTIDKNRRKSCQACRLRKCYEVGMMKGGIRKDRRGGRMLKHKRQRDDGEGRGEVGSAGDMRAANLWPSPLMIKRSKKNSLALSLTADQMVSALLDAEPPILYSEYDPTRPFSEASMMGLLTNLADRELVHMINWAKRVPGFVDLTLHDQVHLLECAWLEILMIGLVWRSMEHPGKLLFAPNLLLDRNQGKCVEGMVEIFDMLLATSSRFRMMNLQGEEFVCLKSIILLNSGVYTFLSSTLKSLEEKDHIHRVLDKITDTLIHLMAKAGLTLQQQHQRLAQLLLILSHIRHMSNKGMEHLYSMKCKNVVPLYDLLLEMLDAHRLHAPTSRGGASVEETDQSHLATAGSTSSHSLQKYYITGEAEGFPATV

[6] = target: T5, Peroxisome proliferator-activated receptor alpha (Homo sapiens) (UniProt Q07869); assay: Minimum effective concentration for peroxisome proliferator activated receptor (PPAR alpha) activation
T5 sequence (whole entry): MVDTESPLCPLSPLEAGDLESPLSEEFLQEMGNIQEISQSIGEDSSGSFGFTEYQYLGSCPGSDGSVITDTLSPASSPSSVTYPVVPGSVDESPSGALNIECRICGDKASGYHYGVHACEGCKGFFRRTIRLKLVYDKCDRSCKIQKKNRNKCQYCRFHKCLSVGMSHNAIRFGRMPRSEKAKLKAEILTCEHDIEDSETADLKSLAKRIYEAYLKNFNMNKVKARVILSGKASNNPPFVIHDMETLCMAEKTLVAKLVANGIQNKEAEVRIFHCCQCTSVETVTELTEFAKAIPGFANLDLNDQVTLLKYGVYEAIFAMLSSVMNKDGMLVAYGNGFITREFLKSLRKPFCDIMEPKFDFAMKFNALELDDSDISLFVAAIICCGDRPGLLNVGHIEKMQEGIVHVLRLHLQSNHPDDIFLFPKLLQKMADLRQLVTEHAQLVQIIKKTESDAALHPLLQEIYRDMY

[7] = target: T3, Estrogen receptor beta; assay: Minimum effective concentration for Estrogen receptor 2 (ER beta) inhibition
Outline: (§1)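 U2OS cells were calcium-phosphate co-transfected with an ER expression vector (2 µg), an ER reporter plasmid (4 µg) and pCMV-β-galactosidase (4 µg) as internal control. After 12 h cells were PBS-washed and recovered 4 h, then trypsinized and exposed to drugs for 20 h. Lysate reporter activity was normalised to β-gal and expressed as stimulation index; triplicate cultures.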

[8] = target: T6, Estrogen receptor (Homo sapiens) (UniProt P03372); assay: Minimum effective concentration for Estrogen receptor 1 (ER alpha) inhibition
T6 sequence (whole entry): T4 sequence (P03372 whole entry)
Outline: as §1

Compound | IC50 [1] | MEC [2] | MEC [3] | MEC [4] | MEC [5] | MEC [6] | MEC [7] | MEC [8]
CC(=O)Oc1c(Cl)c(C)c(C(=O)O)c(OC(C)=O)c1C/C=C(C)/C=C/[C@@]1(C)[C@H](C)CCC(=O)[C@@H]1C | 32 µM | 1 µM | 1 µM | Not Active | Not Active |  |  | 
C/C(=C\Cc1c(O)c(Cl)c(C)c(C=O)c1O)CC/C=C(\C)C1=CC(=O)C(C)(C)O1 | 56 µM |  | 1 µM | Not Active | Not Active | 10 µM |  | 
CC(/C=C/[C@@]1(C)[C@H](C)CCC(=O)[C@@H]1C)=C\Cc1c(O)c(Cl)c(C)c(C=O)c1O [ASCOCHLORIN] | 1 µM |  | 1 µM |  |  |  | 1 µM | 1 µM
